Assay results: ChEMBL document CHEMBL1121887, “A new nontricyclic antidepressant agent. Synthesis and activity of N-[trans-2-(dimethylamino)cyclopentyl]-N-(3,4-dichlorophenyl)propanamide and related compounds” (1981)

Experiments:
Type in all cases: functional
[1] = organism: Mus musculus; experiment: Antidepressant activity using apomorphine potentiation test in mice
Outline: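 Male CF-1 mice in groups of four got test compound i.p. (50 and 25 mg/kg) in 0.25% aqueous methylcellulose. 1 h later they got apomorphine 10 mg/kg s.c. and were watched 30 min for stereotyped gnawing and licking, each positive. If ≥3 were positive, the test was repeated at 0.3 log lower doses until ≤1 responded. ED50 and 95% CI by Spearman–Karber.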

[2] = organism: Mus musculus; experiment: Antidepressant activity using yohimbine potentiation test in mice
[3] = organism: Mus musculus; experiment: Antidepressant activity using oxotremorine antagonism test in mice

SMILES	ED50 ([1]; Mus musculus, read-out: ED50) [mg/kg]	ED50 ([2]; Mus musculus, read-out: ED50) [mg/kg]	ED50 ([3]; Mus musculus, read-out: ED50) [mg/kg]	ED50 [1] [mg/kg]	ED50 [2] [mg/kg]	ED50 [3] [mg/kg]
C=CC(=O)N(c1ccc(Cl)c(Cl)c1)C1CCCC1N(C)C (stereo not drawn)	5	2	5	–	–	–
CN(C)C1CCCC1N(C(=O)C1CCC1)c1ccc(Cl)c(Cl)c1 (stereo not drawn)	> 50	0.8	0.6	–	–	–
CCC(=O)N(c1ccc(Cl)c(Cl)c1)C1CCCCCC1N(C)C (stereo not drawn)	20	2	6	–	–	–
CC(C)C(=O)N(c1ccc(Cl)c(Cl)c1)C1CCCC1N(C)C (stereo not drawn)	5	2	4	–	–	–
CCC(=O)N(c1ccc(Cl)c(Cl)c1)C1CCCCCCC1N(C)C (stereo not drawn)	6	20	10	–	–	–
CCC(=O)N(c1ccc(C#N)cc1)C1CCCC1N(C)C (stereo not drawn)	> 50	10	40	–	–	–
CCC(=O)N(c1ccc([N+](=O)[O-])cc1)C1CCCC1N(C)C (stereo not drawn)	20	20	6	–	–	–
CN(C)C1CCCC1N(C(=O)C1CCCCC1)c1ccc(Cl)c(Cl)c1 (stereo not drawn)	> 50	1	2	–	–	–
CCC(=O)N(c1ccc(Cl)c(Cl)c1)C1CCCCC1N(C)C (stereo not drawn)	20	30	20	–	–	–
CCNC1CCCC1N(C(=O)CC)c1ccc(Cl)c(Cl)c1 (stereo not drawn)	–	0.2	2	–	–	–
CCC(=O)N(c1ccc(F)cc1)C1CCCC1N(C)C (stereo not drawn)	> 50	5	0.08	–	–	–
CCC(=O)N(c1ccc(C(C)=O)cc1)C1CCCC1N(C)C (stereo not drawn)	> 50	> 50	40	–	–	–
CCC(=O)N(c1cccc(OC)c1)C1CCCC1N(C)C (stereo not drawn)	4	0.8	4	–	–	–
CCC(=O)N(c1cccc(C(F)(F)F)c1)C1CCCC1N(C)C (stereo not drawn)	0.9	0.3	0.2	–	–	–
CN(C)C1CCCC1N(C(=O)C1CC1)c1ccc(Cl)c(Cl)c1 (stereo not drawn)	0.4	0.2	0.3	–	–	–
CCC(=O)N(c1cccc(Cl)c1)C1CCCC1N(C)C (stereo not drawn)	20	0.4	0.2	–	–	–
CCC(=O)N(c1ccc(Cl)c(Cl)c1)C1CCCC1N(C)CCc1ccccc1 (stereo not drawn)	5	0.1	0.4	–	–	–
CN(C)C1CCCC1N(C(=O)c1ccco1)c1ccc(Cl)c(Cl)c1 (stereo not drawn)	> 50	9	> 50	–	–	–
CCC(=O)N(c1ccc(C(F)(F)F)cc1)C1CCCC1N(C)C (stereo not drawn)	10	10	25	–	–	–
CCC(=O)N(c1ccc(Br)c(Br)c1)C1CCCC1N(C)C (stereo not drawn)	0.5	0.1	0.2	–	–	–
CCCN(CCC)C1CCCC1N(C(=O)CC)c1ccc(Cl)c(Cl)c1 (stereo not drawn)	> 50	2	0.1	–	–	–
C=CCNC1CCCC1N(C(=O)CC)c1ccc(Cl)c(Cl)c1 (stereo not drawn)	–	0.2	3	–	–	–
CC(=O)N(c1ccc(Cl)c(Cl)c1)C1CCCC1N(C)C (stereo not drawn)	20	9	10	–	–	–

SMILES	ED50 ([1]; Mus musculus, read-out: ED50) [mg/kg]	ED50 ([2]; Mus musculus, read-out: ED50) [mg/kg]	ED50 ([3]; Mus musculus, read-out: ED50) [mg/kg]	ED50 [1] [mg/kg]	ED50 [2] [mg/kg]	ED50 [3] [mg/kg]
CCC(=O)N(c1ccc(C(=O)OC)cc1)C1CCCC1N(C)C (stereo not drawn)	> 50	> 50	> 50	–	–	–
CCCC(=O)N(c1ccccc1)C1CCCC1N(C)C (stereo not drawn)	40	6	10	–	–	–
CC(=O)N(c1ccccc1)C1CCCC1N(C)C (stereo not drawn)	40	7	9	–	–	–
CCC(=O)N(c1ccc(Cl)cc1)C1CCCC1N(C)C (stereo not drawn)	> 50	3	0.2	–	–	–
CCC(=O)N(c1ccccc1C)C1CCCC1N(C)C (stereo not drawn)	> 50	7	5	–	–	–
CCC(=O)N(c1c(F)c(F)c(F)c(F)c1F)C1CCCC1N(C)C (stereo not drawn)	> 50	> 50	> 50	–	–	–
CCC(=O)N(c1ccccc1Cl)C1CCCC1N(C)C (stereo not drawn)	> 50	6	2	–	–	–
CCC(=O)N(c1ccc(Cl)c(Cl)c1)C1CCCC1N(C)CCN(C)C (stereo not drawn)	20	0.8	5	–	–	–
CCC(=O)N(c1ccc(Cl)c(Cl)c1)C1CCCC1N(C)CCCN(C)C (stereo not drawn)	30	4	10	–	–	–
CCC(=O)N(c1cc(Cl)c(Cl)c(Cl)c1)C1CCCC1N(C)C (stereo not drawn)	40	4	40	–	–	–
CCC(=O)N(c1cc(Cl)cc(Cl)c1)C1CCCC1N(C)C (stereo not drawn)	30	0.9	5	–	–	–
CCC(=O)N(c1ccc(C)c(Cl)c1)C1CCCC1N(C)C (stereo not drawn)	2	1	0.6	–	–	–
CCC(=O)N(c1ccc(OC)cc1)C1CCCCC1N(C)C (stereo not drawn)	> 50	> 50	> 50	–	–	–
CN(C)C1CCCC1N(C=O)c1ccccc1 (stereo not drawn)	–	40	> 50	–	–	–
CCC(=O)N(c1cccc(Br)c1)C1CCCC1N(C)C (stereo not drawn)	2	0.1	0.1	–	–	–
CCC(=O)N(c1ccc(Cl)c(C)c1)C1CCCC1N(C)C (stereo not drawn)	10	2	2	–	–	–
CCC(=O)N(c1ccc(Cl)cc1)C1CCCCC1N(C)C (stereo not drawn)	14	35	17	–	–	–
CCC(=O)N(c1ccc(Br)cc1)C1CCCC1N(C)C (stereo not drawn)	> 50	2	3	–	–	–
CN(C)C1CCCC1N(C=O)c1ccc(Cl)c(Cl)c1 (stereo not drawn)	> 50	9	40	–	–	–
CCC(=O)N(c1ccc(OC)c(OC)c1)C1CCCC1N(C)C (stereo not drawn)	10	9	10	–	–	–
CCC(=O)N(c1ccccc1)C1CCCCC1N(C)C (stereo not drawn)	> 50	> 50	> 50	–	–	–
CCC(=O)N(c1ccc(Cl)c(Cl)c1)C1CCCC1N(CC)CC (stereo not drawn)	0.3	0.1	0.03	–	–	–
CCC(=O)N(c1ccc(Cl)c(Cl)c1)C1CCCC1O (stereo not drawn)	20	0.4	9	–	–	–

SMILES	ED50 ([1]; Mus musculus, read-out: ED50) [mg/kg]	ED50 ([2]; Mus musculus, read-out: ED50) [mg/kg]	ED50 ([3]; Mus musculus, read-out: ED50) [mg/kg]	ED50 [1] [mg/kg]	ED50 [2] [mg/kg]	ED50 [3] [mg/kg]
CCC(=O)N(c1ccc(C)cc1)C1CCCCC1N(C)C (stereo not drawn)	> 50	> 50	> 50	–	–	–
CN(C)C1CCCC1N(C(=O)c1cccs1)c1ccc(Cl)c(Cl)c1 (stereo not drawn)	> 50	20	10	–	–	–
CCC(=O)N(c1ccc(Cl)c(Cl)c1)C1CCCC1N (stereo not drawn)	–	0.02	0.8	–	–	–
CCC(=O)N(c1cccc(F)c1)C1CCCC1N(C)C (stereo not drawn)	5	0.4	0.6	–	–	–
CCC(=O)N(c1ccc(Cl)c(Cl)c1)C1CCCC1N(C)Cc1ccccc1 (stereo not drawn)	> 50	0.2	40	–	–	–
CCC(=O)N(c1ccc(Cl)c(Cl)c1)C1CCCC1NC (stereo not drawn)	–	0.4	0.3	–	–	–
CCC(=O)N(c1ccc(F)c(Cl)c1)C1CCCC1N(C)C (stereo not drawn)	0.7	0.2	2	–	–	–
CCC(=O)N(c1ccc(Cl)c(Cl)c1)C1CCCC1N1CCCC1 (stereo not drawn)	3	0.6	2	–	–	–
C=CCN(C)C1CCCC1N(C(=O)CC)c1ccc(Cl)c(Cl)c1 (stereo not drawn)	6	0.2	0.2	–	–	–
CCCC(=O)N(c1ccc(Cl)c(Cl)c1)C1CCCC1N(C)C (stereo not drawn)	0.9	2	7	–	–	–
CCC(=O)N(c1cccc(C)c1)C1CCCCC1N(C)C (stereo not drawn)	> 50	> 50	15	–	–	–
CCC(=O)N(c1ccccc1)C1CCCC1N(C)C (cis isomer)	–	–	–	>50	10	>50
CCC(=O)N(c1ccc(Cl)c(Cl)c1)C1CCCC1N(C)C (cis isomer) [ECLANAMINE]	–	–	–	>50	0.9	2
CCC(=O)N(c1ccc(Cl)c(Cl)c1)C1CCCC1N(C)C (stereo in doubt; 6) [ECLANAMINE]	–	–	–	10	0.4	0.2
CCC(=O)N(c1ccccc1)C1CCCC1N(C)C (stereo in doubt; 16)	–	–	–	0.8	3	2
CCC(=O)N(c1ccc(OC)cc1)C1CCCC1N(C)C (stereo in doubt; 20)	–	–	–	–	30	20
CCC(=O)N(c1cccc(C)c1)C1CCCC1N(C)C (stereo in doubt; 22)	25	3	1	–	–	–
CCC(=O)N(c1ccc(C)cc1)C1CCCC1N(C)C (stereo in doubt; 24)	–	–	–	10	30	10
CCC(=O)N(c1cccc(C)c1)C1CCCC1N(C)C (stereo in doubt; 44)	–	–	–	25	3	1
CCC(=O)N(c1ccc(C)cc1)C1CCCC1N(C)C (stereo in doubt; 45)	10	30	10	–	–	–
CCC(=O)N(c1ccc(OC)cc1)C1CCCC1N(C)C (stereo in doubt; 47)	> 50	30	20	–	–	–
CN(C)CCCN1c2ccccc2CCc2ccccc21.Cl [IMIPRAMINE HYDROCHLORIDE]	1	4	1	–	–	–
